Measurements reported in PubChem BioAssay AID493160 (Sanford-Burnham Center for Chemical Genomics, 2011).
The campaign covered roughly 340,000 compounds. About 540 (0.16%) were called active. This is one part of a sample in which actives are shown more often than they occur.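 The calls were made as follows: active = inhibition above about 35% when tested at 20 µM (limit read from the data); inactive = the rest.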

target: Hexokinase HKDC1 (Homo sapiens) (UniProt Q2TB90); experiment: HKDC1 hexokinase inhibitors, primary screen, biochemical, fluorescence, uHTS (AID 493160); conditions: recombinant HKDC1, G6PDH/diaphorase resazurin coupled fluorescence; at 20 µM; hits give high values;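 also: plate controls were DMSO wells with enzyme for no effect and DMSO wells lacking enzyme for full effect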
In short: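 Material: recombinant HKDC1 hexokinase; Amount: HKDC1 at 5 µg/mL; Medium: Tris pH 8.0 buffer with MgCl2, Tween-20, BSA, BME; Schedule: 90 min reaction incubation at room temperature, dark; Technique: coupled resazurin fluorescence, excitation 525 nm, emission 613 nm.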

Chain of Hexokinase HKDC1 (Homo sapiens) (Q2TB90 whole entry, looked up): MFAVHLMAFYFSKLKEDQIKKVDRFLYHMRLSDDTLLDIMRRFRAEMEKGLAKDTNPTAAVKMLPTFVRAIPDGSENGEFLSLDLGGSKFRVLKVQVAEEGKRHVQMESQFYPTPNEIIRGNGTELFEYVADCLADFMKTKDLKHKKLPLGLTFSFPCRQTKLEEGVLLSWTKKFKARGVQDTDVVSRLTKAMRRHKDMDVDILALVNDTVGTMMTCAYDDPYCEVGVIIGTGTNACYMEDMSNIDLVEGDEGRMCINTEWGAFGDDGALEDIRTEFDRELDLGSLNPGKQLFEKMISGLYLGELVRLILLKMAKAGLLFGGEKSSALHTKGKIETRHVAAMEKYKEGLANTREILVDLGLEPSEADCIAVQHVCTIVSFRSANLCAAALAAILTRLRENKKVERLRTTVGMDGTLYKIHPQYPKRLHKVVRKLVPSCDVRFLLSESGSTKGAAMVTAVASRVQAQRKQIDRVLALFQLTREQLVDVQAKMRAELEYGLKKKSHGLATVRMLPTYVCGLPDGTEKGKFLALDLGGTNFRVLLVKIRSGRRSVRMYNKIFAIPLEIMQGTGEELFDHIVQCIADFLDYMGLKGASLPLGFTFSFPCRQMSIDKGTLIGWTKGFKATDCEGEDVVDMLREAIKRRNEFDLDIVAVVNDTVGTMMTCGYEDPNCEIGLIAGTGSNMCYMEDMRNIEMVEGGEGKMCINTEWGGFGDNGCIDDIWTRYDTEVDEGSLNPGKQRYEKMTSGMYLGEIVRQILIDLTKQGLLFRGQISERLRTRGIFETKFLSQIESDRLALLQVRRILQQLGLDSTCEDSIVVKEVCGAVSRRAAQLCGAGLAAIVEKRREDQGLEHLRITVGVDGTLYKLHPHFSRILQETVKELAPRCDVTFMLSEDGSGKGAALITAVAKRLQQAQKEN

inhibition, active:
COc1ccc(N(CC(=O)N/N=C/c2cccc3c2OCCO3)S(=O)(=O)c2ccc(NC(C)=O)cc2)cc1 38.1%
Cc1cc(C(=O)CCl)c(C)n1CC1COc2ccccc2O1 (stereo unspecified) 38.2%
Nc1ccc2nc3c(=O)[nH]c(=S)[nH]c3nc2c1 69.9%
O=C1C(Cl)=C(Oc2ccccc2)C(=O)c2ccccc21 65.2%
O=C(c1cccnc1)N(c1cc2sc(=O)oc2c2ccccc12)S(=O)(=O)c1ccccc1 38.2%
CC(C)(C)Nc1c(N)c(=O)oc2ccccc12 44.6%
COc1ccc(NC(=O)CSc2ccc(-c3ccco3)nn2)c(OC)c1 47.3%
CCOC(=O)C1=C(c2ccc(OC)cc2)C(=O)c2ccccc2C1=O 81.4%
COc1ccc(C(CCN(Cc2ccc(OC)c(OC)c2)C(=O)CCl)c2ccccc2)cc1 (stereo unspecified) 35.4%
CCC(=C/c1sc2ccc3ccccc3c2[n+]1C)/C=C1\Sc2ccc3ccccc3c2N1C 45%
CC(=O)N(C1=C(Cl)C(=O)c2ccccc2C1=O)c1ccc(C(=O)O)cc1 52.2%
O=S(=O)(Nc1ccc(O)c2ccccc12)c1ccc(OC(F)(F)F)cc1 52%

inhibition, inactive:
COc1cc2c3c(c1)/C(=C1/SC(=S)NC1=O)C(=O)N3C(C)(C)C=C2C -4.38%
Cc1ccc(O)c(NC(=O)c2cc(-c3ccco3)on2)c1 -2.87%
CCCCN1C(=O)CCC(C(=O)O)C1c1ccc(OC)cc1 (stereo unspecified) 7.8%
O=C(NC(=O)c1ccccc1)Nc1ccccc1O 2.6%
CCCCCC1CC(COc2ccccc2)OC1=O (stereo unspecified) -1.3%
O=C(NCC1CCCO1)c1ccc(S(=O)(=O)Nc2ccc(F)cc2)cc1 (stereo unspecified) 0.46%
COc1ccc(N(CC(=O)N/N=C/c2cccs2)S(=O)(=O)c2ccc(OC)c(OC)c2)cc1 -10.3%
Fc1ccccc1OCCSc1nc2ccccc2o1 7.74%
CC1(C)CC(=O)C=C(c2ccc3ncccc3c2)C1 11.6%
CC(C)=CC(=O)Nc1nnc(-c2ccc(F)cc2)s1 6.59%
CCC(C)c1ccc(O)c(/C=N/O)c1 (stereo unspecified) -1.01%
Cc1nc2ccc(N)nc2nc1C -5.39%
Cc1cccc(-n2c(SCC(=O)Nc3cccc(S(=O)(=O)NC4=NCCCCC4)c3)nc3ccccc3c2=O)c1C 1.69%
CCOc1cc(NC(=S)NCCCN(C)C)c(OCC)cc1NC(=O)C1CC1 -8.33%
S=C(Nc1cccc(Br)c1)N1CCn2cccc2C1c1cccnc1 (stereo unspecified) 4.07%
Cc1cc(C)n2nc(C(=O)OCC(=O)N(C)CC(=O)Nc3ccc(F)cc3)nc2n1 -5.6%
CCOc1ccc(N2C(=O)CN(c3cccc4ccccc34)C2=S)cc1 -10.4%
Cc1cc(C(=O)COC(=O)CNC(=O)c2ccc(F)cc2)c(C)n1Cc1ccco1 -4.86%
Cc1ccc(S(=O)(=O)NC(=O)COc2ccccc2C)cc1 -6.13%
CN(C(=O)CSc1cccc[n+]1[O-])C1CCCCC1 -5.14%
Cc1cc(Cl)c2oc(C(=O)N3CCC(O)(c4ccccc4)CC3)c(C)c2c1 -1.23%
O=C(CNC(=O)c1cc(=O)[nH]c2ccccc12)Nc1ccc(F)c(F)c1 -8.3%
CCOC(=O)C(C)n1nc(-c2ccccc2)c2ccccc2c1=O (stereo unspecified) -7.97%
COc1ccc(CN2CC(C(=O)NCCc3ccc(Cl)cc3)CC2=O)cc1 (stereo unspecified) -3.16%
COc1ccc(Nc2ncc(C(=O)N3CCN(c4ccccc4OC)CC3)c3ccccc23)cc1 3.14%
CCCCc1nc(SCC(=O)Nc2nnc(C(C)C)s2)n[nH]1 -4.74%
CCOC(=O)C1CCN(C(=O)CC2C(=O)N(Cc3ccccc3)C(C)c3nc4ccccc4n32)CC1 (stereo unspecified) -7.65%
CC(C)(C)c1cc(CN2CCN(CCC#N)CC2)cc(C(C)(C)C)c1O 3.39%
COc1ccc(-c2csc3ncnc(Oc4ccc5c(C)cc(=O)oc5c4)c23)cc1 6.07%
CCC(C)CN1CCC(CO)(Cc2ccccc2Cl)CC1 (stereo unspecified) -10.2%
Cc1cc(C)c2oc(C(=O)Nc3ccc(S(=O)(=O)Nc4nccc(C)n4)cc3)cc(=O)c2c1 0.48%
Cn1nc(C(F)(F)F)cc1-c1ccc(/C=C(\C#N)C(=O)c2cccc(C(F)(F)F)c2)s1 13.8%
CC(=O)Nc1ccc(S(=O)(=O)N(CCc2ccccc2)CC(=O)N/N=C/c2ccc(C(=O)O)cc2)cc1 -2.7%
O=C(Nc1ccc(S(=O)(=O)Nc2ncccn2)cc1)c1cncc(Br)c1 -5.17%
Cc1ccc(-c2cnc(NC(=O)CCC(=O)N(C)Cc3ccccc3)n2C)cc1 -3.47%
O=S(=O)(NN=C1CCCCCCC1)c1ccc(Br)cc1 3.73%
C=CCn1c(CCNC(=O)c2ccccc2F)nnc1SCC(=O)Nc1ccc(OC)cc1 -6.44%
O=C(c1cccnc1)N(Cc1ccccc1)C(=O)c1cccnc1 -5.95%
Cc1ccc(Nc2nnc(SC(C)C(=O)NC3CC3)s2)cc1 (stereo unspecified) -5.42%
CCN(CC)C(=O)CSc1nc2ccccc2n1CC(=O)N1CCN(c2ccccc2OC)CC1 -2.34%
COc1ccc(CNC(=O)CCN2C(=O)c3ccccc3C2=O)cc1 0.43%
CCN(CC)C(=O)C(=O)c1cn(CC(=O)NCc2ccc3c(c2)OCO3)c2ccccc12 -5.09%
NC(=O)C1CC=CCC1C(=O)OCC(Cl)=C(Cl)Cl (stereo unspecified) -10.8%
CC(C)CCSc1ncnc2c1oc1nc3c(cc12)COC(C)(C)C3 1.9%
O=C(O)c1ccc(NS(=O)(=O)c2ccc3c(c2)C(=O)c2cc(S(=O)(=O)Nc4ccc(C(=O)O)cc4)ccc2-3)cc1 2.22%
CCOC(=O)c1ccc(NC(=O)c2nc[nH]c2C(=O)N[C@@H](CCCCNC(=O)OC(C)(C)C)C(=O)OC(C)(C)C)cc1 3.03%
COc1ccc2[nH]c3c(c2c1)CCN1C(=O)C(CC(=O)NCc2cccc(C(F)(F)F)c2)C[C@H](C(=O)N2CCOCC2)[C@@]31C (stereo partly specified) 5.85%
CCN(CC)C(=O)[C@H]1CC(CC(=O)NCc2ccco2)C(=O)N2CCc3c([nH]c4ccccc34)[C@]12C (stereo partly specified) -4.97%
O=C1Nc2cc(C(=O)N3CCC(N4CCCCC4)CC3)ccc2S/C1=C\c1ccccc1 -1.91%
O=C(O)CCn1cc(/C=C/C(=O)c2ccc(Cl)cc2)c(-c2cccc(Br)c2)n1 17.1%
Cc1cc(-c2n[nH]c(=S)n2/N=C/C(Br)=C/c2ccccc2)n[nH]1 29.1%
Cc1ccc(C(C)(C)C)c(OCCCCN2CCCC2)c1 -1.47%
CC1CN(C2CCCCC2)c2nc3c(c(=O)n(C)c(=O)n3C)n2C1 (stereo unspecified) 3.52%
CCn1cc(C(=O)N2CCN(Cc3ccc4c(c3)OCO4)CC2)c2cc(OC)c(OC)cc2c1=O -2.84%
COc1ccc(O)c(C(=O)c2cnc3onc(C(C)C)c3c2)c1 -4.62%
Cc1ccc(CN2CCNC(=O)C2CC(=O)NCc2csc(C(C)C)n2)cc1 (stereo unspecified) -3.03%
O=C(Nc1cc(-c2nn(CC(=O)N3CCCCC3)c(=O)c3ccccc23)ccc1N1CCOCC1)c1ccc(Cl)cc1 -2.81%
O=[N+]([O-])c1ccc(N2CCN(c3ccc(F)cc3)CC2)cn1 3.5%
COCc1c(C(=O)N/N=C\c2cccnc2)nnn1-c1nonc1N -3.41%
CCC(C)NC(=O)c1cc(Cl)ccc1OC (stereo unspecified) -12.3%
O=C1C(=O)N(CC2COc3ccccc3O2)c2ccccc21 (stereo unspecified) 19.1%
N/C(=N\c1nc2ccccc2o1)NC(=O)C(Cc1ccccc1)N1C(=O)c2ccccc2C1=O (stereo unspecified) -5.13%
Cc1ccc2c(c1)N(S(=O)(=O)c1cc(-c3cc(C)no3)ccc1C)CCO2 1.39%
COC(=O)c1cc(OC)ccc1-c1ccc(OC)cc1 6.2%
CCn1c(SCC(=O)Nc2cc(C)ccc2C)nnc1-c1cnccn1 2.21%
COc1ccccc1CNC(=O)[C@@H]1CCCN1C(=O)[C@@H]1Cc2ccccc2CN1C(=O)OC(C)(C)C 3.72%
COc1ccccc1N(C(=O)Cn1nnc2ccccc21)C(C(=O)NCc1ccco1)c1ccc(C)o1 (stereo unspecified) -6.23%
CCCN(CC(=O)Nc1ccccc1C)C(=O)c1ccc(OCC(=O)N2CCOCC2)c(OCC)c1 -2.45%
O=C(CSc1ccc(-c2ccco2)nn1)NCc1ccc2c(c1)OCO2 -3.81%
OC(COCc1ccco1)CN1CCN(c2ccccc2)CC1 (stereo unspecified) -10.6%
CC(Cc1cccs1)N(Cc1ccc(Cl)cc1)C(=O)c1ccncc1 (stereo unspecified) 3.31%
COc1cc(Cl)c(C)cc1NC(=O)CSc1nnc(CN2CCCC2)o1 -4.86%
CCOc1ccccc1-c1nc(CN2CCC(C(=O)N3CCOCC3)CC2)c(C)o1 -3.93%
COc1ccc(OCCCC(=O)Oc2ccc(OC)cc2)cc1 -15%
